# Measured values of several laboratories.
# Each line is one published result; the experiments were not run side by side.
# Target: Delta-type opioid receptor (Oprd1, Rattus norvegicus, UniProt P33533)
# Notes: cell membranes
Structure (SMILES),test,quantity,result
N=C(N)NCCC[C@H]1NC(=O)[C@H](Cc2ccc(O)cc2)NC(=O)[C@H](CCCCN)NC(=O)[C@H](Cc2ccccc2)NC1=O,"ligand displacement, radioligand",Ki,64 nM
NC(N)=Nc1ccc2[nH]c3c(c2c1)C[C@@]1(O)[C@H]2Cc4ccc(O)c5c4[C@@]1(CCN2CC1CC1)[C@H]3O5,"ligand displacement, radioligand",Ki,2.86 nM
Cc1cc(C)c(C[C@H](NC(=O)[C@@H](CCCNC(=N)N)NC(=O)[C@@H](N)Cc2c(C)cc(O)cc2C)C(=O)N[C@@H](CCCCN)C(N)=O)c(C)c1,"ligand displacement, radioligand",Ki,329 nM
Cc1cc(O)cc(C)c1C[C@H](C)C(=O)N[C@@H]1CCCCC[C@@H](C(N)=O)NC(=O)[C@H](Cc2ccccc2)NC(=O)[C@H](Cc2ccccc2)NC1=O,"ligand displacement, radioligand",Ki,18.7 nM
Cc1cc(O)cc(C)c1C[C@H](N)C(=O)N1CCc2ccc(Cc3cccc([N+](=O)[O-])c3)cc2C1,"ligand displacement, radioligand",Ki,2.5 nM
Cc1cc(O)cc(C)c1C[C@H](N)C(=O)N[C@@H]1CCN(C(=O)c2ccccc2)c2ccc(Cc3ccc4ccccc4c3)cc21,"GTPγS binding, antagonist",Kb,15 nM
Cc1cccc(C)c1C[C@H](NC(=O)[C@@H](CCCNC(=N)N)NC(=O)[C@@H](N)Cc1c(C)cc(O)cc1C)C(=O)N[C@@H](CCCCN)C(N)=O,"ligand displacement, radioligand",Ki,105 nM
Cc1cccc(Cc2ccc3c(c2)CN(C(=O)[C@@H](N)Cc2c(C)cc(O)cc2C)CC3)c1,"ligand displacement, radioligand",Ki,3 nM
Cc1cc(O)cc(C)c1C[C@H](N)C(=O)N[C@H](CCCNC(=N)N)C(=O)N[C@@H](Cc1c(C)cccc1C(C)C)C(=O)N[C@@H](CCCCN)C(N)=O,"ligand displacement, radioligand",Ki,77.1 nM
Cc1cc(O)cc(C)c1C[C@H](N)C(=O)N1CCc2ccc(Cc3cccc(N)c3)cc2C1,"ligand displacement, radioligand",Ki,5.5 nM
Cc1cc(O)cc(C)c1C[C@H](C)C(=O)N[C@@H]1C/C=C\CC[C@@H](C(N)=O)NC(=O)[C@H](Cc2ccccc2)NC(=O)[C@H](Cc2ccccc2)NC1=O,"ligand displacement, radioligand",Ki,7.67 nM
Cc1cc(O)cc(C)c1C[C@H](N)C(=O)N1CCc2ccc(Cc3ccccc3N)cc2C1,"ligand displacement, radioligand",Ki,9 nM
Cc1cc(O)cc(C)c1C[C@H](N)C(=O)N[C@@H]1CCN(S(C)(=O)=O)c2ccc(CN3CCc4ccccc4C3)cc21,"GTPγS binding, antagonist",Kb,0.85 nM
